# Screens as filed in PubChem.
# Only some compounds are listed: those with a hit (about 4.5% of all), similar ones and a draw of the others.
# OX1R antag-1 – antagonists of human orexin 1 receptor (OX1R). inhibition, % at 6.6 µM. 330,000 compounds, 1.8% hits. OX1R-expressing cells, FRET antagonist read-out. AID 485270, 2010; in the data active means inhibition mostly above about 38%, no sharp cut-off; inactive means mostly below about 40%;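 further: 0% = agonist challenge alone and 100% = reference antagonist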
# CHO parental Ca – ATP-evoked calcium signal inhibitors, parental CHO, primary screen, counter-screen for OX1R antagonist project, cell-based, fluorescence, Fluo-8 calcium dye; inhibition, % at 5.6 µM; parental CHO-K1, ATP-induced calcium, Fluo-8 fluorescence; 330,000 compounds, 0.63% hits;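 active means inhibition above that plate's mean sample inhibition plus 3 SD, cut at about 26% in these data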;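 further: 0% = ATP-challenged DMSO wells and 100% = DMSO wells without ATP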
#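 Material – parental CHO cells · Reagent – ATP stimulus · Compound – single nominal dose of 5.6 µM per compound · Detection – Fluo-8 fluorescence · Read-out basis – percent inhibition of calcium signal · Controls – ATP-challenged DMSO wells low, unchallenged DMSO wells high · Repeats – no replicates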
# GPR7 antagonist – GPR7 receptor antagonists, primary screen, cell-based, fluorescence, single concentration. Neuropeptides B/W receptor type 1 (Homo sapiens), P48145. GPR7-expressing cells, fluorescence antagonist assay. inhibition, % at 4.4 µM. 290,000 compounds, 1.1% hits; in the data active means inhibition above about 16%, passing the limit was not always enough;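 further: cells stimulated with the agonist NPW; 0% = agonist with vehicle and 100% = vehicle without agonist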
# Target sequence (P48145 whole entry, looked up): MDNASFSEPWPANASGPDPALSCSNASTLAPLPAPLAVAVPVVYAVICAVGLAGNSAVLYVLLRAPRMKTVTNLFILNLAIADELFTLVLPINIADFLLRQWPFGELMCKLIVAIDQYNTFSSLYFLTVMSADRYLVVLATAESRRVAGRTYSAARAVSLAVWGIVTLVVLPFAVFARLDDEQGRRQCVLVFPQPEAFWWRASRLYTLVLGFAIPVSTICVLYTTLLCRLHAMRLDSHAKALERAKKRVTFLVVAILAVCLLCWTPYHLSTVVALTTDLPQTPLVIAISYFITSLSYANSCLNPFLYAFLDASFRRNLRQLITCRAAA
# TAAR1 antag – human TAAR1 antagonists, primary screen, Fluo-8 calcium fluorescence, CHO RD-HGA16 cells; antagonist; 360,000 compounds, 1.5% hits; Trace amine-associated receptor 1 (Homo sapiens), Q96RJ0; inhibition, % at 3 µM;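 active means inhibition above a per-plate cutoff, the mean inhibition of test compounds on that plate plus 3 SD, cut at about 49% in these data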;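 further: 0% = DMSO plus EC80 beta-PEA response and 100% = DMSO alone without agonist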
# Target sequence (Q96RJ0 whole entry, looked up): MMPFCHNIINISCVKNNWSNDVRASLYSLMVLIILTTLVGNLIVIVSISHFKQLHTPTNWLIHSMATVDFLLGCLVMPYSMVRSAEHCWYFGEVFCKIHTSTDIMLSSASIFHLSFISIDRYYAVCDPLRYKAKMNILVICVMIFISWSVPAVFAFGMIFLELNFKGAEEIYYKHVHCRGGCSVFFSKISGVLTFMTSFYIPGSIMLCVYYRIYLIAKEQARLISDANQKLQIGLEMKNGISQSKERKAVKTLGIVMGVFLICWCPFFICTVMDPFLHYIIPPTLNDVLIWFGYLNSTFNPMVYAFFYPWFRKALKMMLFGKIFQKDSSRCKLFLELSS
#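 Test system – hTAAR1-expressing CHO RD-HGA16 cells, Gα16-coupled · Also added – β-PEA at EC80 concentration, post-compound challenge · Compound – 3 µM, single point · Incubation – dye loading 75 min at 37 °C, then 30 min room temperature · Measured by – Fluo-8 intracellular calcium dye fluorescence, real-time kinetic reads · Benchmarks – vehicle and agonist controls · Replicates – singlicate, one well per test compound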
# TAAR1 ag – human TAAR1 agonists, primary screen, Fluo-8 calcium fluorescence, CHO RD-HGA16 cells. vehicle wells 0%, saturating PEA agonist 100%. activation, % at 3 µM. 360,000 compounds, 0.99% hits. AID 624467, 2012;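 active means activation above the mean activation of all test compounds in the run plus 3 SD, cut at about 38% in these data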
#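 Benchmarks: low control DMSO, high control PEA (EC100); System: CHO RD-HGA16 cells carrying human TAAR1 plus Gα16; Detection: Fluo-8 fluorescence, 5 s baseline then 140 s kinetic read; Schedule: 17-24 h plating, Fluo-8 75 min 37 °C, 30 min RT; Read-out basis: % activation from peak over basal fluorescence ratio, DMSO-to-PEA scaled.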
# OX1R antag-2 – OX1R (HCRTR1) antagonists, primary screen, fluorescence, CHO/OX1R cells, Fluo-8 calcium, orexin A | inhibition, % at 5 µM | 330,000 compounds, 0.43% hits | Fluo-8 calcium fluorescence | Orexin/Hypocretin receptor type 1 (Homo sapiens), O43613;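 active means inhibition above its plate's threshold, mean inhibition of all tested compounds on the plate plus 3 SD, cut at about 37% in these data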;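 further: 0% = orexin A challenge wells and 100% = SB-334867-A antagonist wells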
# OX1R HTRF conf – OX1R (HCRTR1) antagonists, confirmation, cell-based, HTRF; shares compounds with OX1R antag-1; OX1R-expressing cells, HTRF antagonist assay; inhibition, % at 6.6 µM; 1,800 compounds, 49% hits; AID 492964, 2010; in the data active means inhibition above about 55%;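 further: CHO cells expressing OX1R stimulated with orexin A at about EC80; 0% = agonist challenge alone and 100% = reference antagonist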
# CHO-K1 HTRF cnt – signal inhibition in parental CHO-K1 cells, counter-screen for OX1R antagonist project, cell-based, HTRF; shares compounds with OX1R antag-1; HTRF counterscreen; inhibition, % at 6.6 µM; 1,800 compounds, 48% hits; in the data active means inhibition above about 17%;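 further: 0% = agonist challenge with vehicle and 100% = vehicle alone without agonist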
# The depositor's hits bear a star; x = not tested or not shown.
SMILES,OX1R antag-1,CHO parental Ca,GPR7 antagonist,TAAR1 antag,TAAR1 ag,OX1R antag-2,OX1R HTRF conf,CHO-K1 HTRF cnt
O=[N+]([O-])c1cccc2c(N3CCCC3)ccnc12,132*,-5,-12,-12,4,3,61*,101*
Cc1cc(=O)[nH]c(N/N=C/c2c(C)oc3ccccc23)n1,77*,-13,1,-17,2,-9,85*,6
NS(=O)(=O)c1ccc(Nc2ccc3nonc3c2[N+](=O)[O-])cc1,90*,-6,-14,-9,1,-12,63*,110*
COC(=O)C[C@@H]1CC[C@H](NC(=O)Nc2ccc(F)cc2)[C@@H](CO)O1,x,x,x,6,1,x,x,x
CC1(c2nnnn2Cc2ccccc2)CCC(=O)N1CC1CCCCC1 (stereo not drawn),x,x,x,18,4,x,x,x
CC(C)N(C(=O)Cn1cnc2cc([N+](=O)[O-])ccc2c1=O)C(C)C,141*,-10,15,x,x,-12,44,93*
COc1ccc(CC(=O)NCc2nnc(SCC(=O)Nc3cccc(F)c3)n2C)cc1,92*,-8,3,-2,-1,-8,17,-12
CCCCn1c(N)c(N(Cc2ccccc2OC)C(=O)COc2ccc(F)cc2Cl)c(=O)[nH]c1=O,12,-14,-5,-12,1,0,x,x
O=C1Cn2nnc(-c3ccccc3)c2C2c3cc(Br)ccc3CCN12 (stereo not drawn),x,x,x,-8,2,x,x,x
COc1ccc(C(=O)Nc2nc3cc4c(cc3s2)OCO4)c(OC)c1,49,-17,-12,-30,1,1,x,x
CC(=O)O[C@@H]1C=C[C@@H](C#Cc2ccc(C(C)(C)C)cc2)O[C@@H]1COC(=O)NCc1ccccc1,x,x,x,-20,3,x,x,x
Cc1cc(O)c(C(C)C)cc1NC(=O)Nc1ccc([N+](=O)[O-])cc1,x,x,x,6,2,x,x,x
Cc1cc(C(=O)N2CCC2(C)C(=O)Nc2cccc3c2CCCC3)nn1C (stereo not drawn),x,x,x,0,1,x,x,x
CCCS(=O)(=O)N1CCCC(C(=O)NCCCN(Cc2ccccc2)C(C)C)C1 (stereo not drawn),107*,-22,-12,2,-4,-26,10,2
O=[N+]([O-])c1cccc(/C=N/n2cnnc2)c1,77*,0,-8,-17,0,-5,26,31*
COc1cccc(-c2nc(NCC3CCCO3)c3ccccc3n2)c1O (stereo not drawn),25,-13,-2,45,13,-26,x,x
O=C(COC(=O)c1c2c(nc3ccccc13)CCCCC2)c1ccc(Cl)s1,22,-22,-12,7,0,-20,x,x
Cc1ccc(C)c(N2CCN(C3C(=O)Nc4ccccc4-n4nnnc43)CC2)c1 (stereo not drawn),x,x,x,4,36,x,x,x
O=C(NC(=S)Nc1nc(-c2ccccc2)cs1)c1ccco1,79*,-7,-3,41,6,-10,63*,7
O=C(NCCCN1CCCC1=O)c1ccc([N+](=O)[O-])s1,119*,-15,x,-33,2,-7,57*,71*
CC(C)OCCCNC(=O)c1ccc2c(c1)S(=O)(=O)c1ccccc1C2=O,85*,-11,-7,14,4,-15,45,41*
O=C(CSc1ccc(-c2ccccc2)nn1)c1ccccc1,82*,-21,-11,7,2,-5,41,10
COc1ccc(/C=N/NC(=O)c2cc3cc(OC)c(OC)cc3[nH]2)cc1,37,-14,8,1,3,-23,x,x
O=C(NCc1ccccc1)C1=C[C@@H](c2ccccc2)C[C@@H](OCc2ccc(CO)cc2)O1,19,-14,16,22,3,-14,x,x
CCSc1ccc([C@@H]2[C@H]3C(=O)N(CC)C(=O)[C@H]3[C@]3(C(=O)OC)CCCCN23)cc1OC,84*,-29,x,x,x,32,76*,7
SMILES,OX1R antag-1,CHO parental Ca,GPR7 antagonist,TAAR1 antag,TAAR1 ag,OX1R antag-2,OX1R HTRF conf,CHO-K1 HTRF cnt
O=C(C(=O)N1CCC(CNS(=O)(=O)c2cccc(C(F)(F)F)c2)CC1)c1cc2ccccc2o1,x,x,x,-12,-1,x,x,x
O=C(NCc1ccccc1)C1CCCN1S(=O)(=O)c1ccc(Cl)cc1 (stereo not drawn),7,-27,-14,-23,6,-20,x,x
Cc1c(NC(=O)CN2C(=O)NC(C)(c3ccccc3)C2=O)c(=O)n(-c2ccccc2)n1C (stereo not drawn),1,4,-7,-1,6,-7,x,x
CC(C)(C)NC(=O)COC(=O)c1ccccc1NC(=O)c1ccco1,6,-13,0,7,2,-17,x,x
O=C(Nc1ccc(F)cc1)C(c1ccccc1OC(F)(F)F)N1CCN(c2cccc(C(F)(F)F)n2)CC1 (stereo not drawn),x,x,x,-28,0,x,x,x
COc1ccccc1NC1=C(N2CCCCC2)C(=O)c2ccccc2C1=O,79*,-19,1,x,x,7,27,31*
O=C(NNc1c2ccccc2nc2ccccc12)c1ccccc1O,84*,4,-1,54*,10,1,61*,1
O=C1c2cccc3cccc(c23)C(=O)N1c1ccncc1,111*,-15,-4,-4,0,-12,54,67*
O=C(O)COc1c(Cl)cc(/C=C2/NC(=O)NC2=O)cc1Br,88*,-9,-13,11,1,-15,42,37*
NS(=O)(=O)c1ccc(N/N=C/c2ccccc2C(=O)O)c([N+](=O)[O-])c1,161*,3,-7,-15,2,-7,40,74*
O=[N+]([O-])c1ccc(-n2cnc3ccccc32)c([N+](=O)[O-])c1,107*,-6,-10,-2,7,-13,39,45*
COc1ccc(OC)c(NC(=O)CSCc2cnn(-c3ccccc3)c2-n2cccc2)c1,78*,-24,3,13,3,18,77*,1
CN1CCc2c(sc(NC(=O)c3ccc([N+](=O)[O-])o3)c2C(N)=O)C1,90*,1,-4,-24,2,-3,40,31*
Cc1cccc2c1-c1sc(C(=O)Nc3cccc([N+](=O)[O-])c3C)cc1CO2,27,7,-17,37,1,-7,x,x
